Screens (PubChem)
Not all results are given here.
Apaf-1 act: activators of human Apaf-1 apoptosome | O14727 | 0.31% of 330,000 active | Apaf-1 apoptosome caspase-3 activation, DEVD-Rh110 fluorescence; active compounds read low | AID 489031 | activity change, negative = activation, % at 20 µM;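 active means activity change at or below -40% at 20 µM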
Target sequence (O14727 whole entry, looked up): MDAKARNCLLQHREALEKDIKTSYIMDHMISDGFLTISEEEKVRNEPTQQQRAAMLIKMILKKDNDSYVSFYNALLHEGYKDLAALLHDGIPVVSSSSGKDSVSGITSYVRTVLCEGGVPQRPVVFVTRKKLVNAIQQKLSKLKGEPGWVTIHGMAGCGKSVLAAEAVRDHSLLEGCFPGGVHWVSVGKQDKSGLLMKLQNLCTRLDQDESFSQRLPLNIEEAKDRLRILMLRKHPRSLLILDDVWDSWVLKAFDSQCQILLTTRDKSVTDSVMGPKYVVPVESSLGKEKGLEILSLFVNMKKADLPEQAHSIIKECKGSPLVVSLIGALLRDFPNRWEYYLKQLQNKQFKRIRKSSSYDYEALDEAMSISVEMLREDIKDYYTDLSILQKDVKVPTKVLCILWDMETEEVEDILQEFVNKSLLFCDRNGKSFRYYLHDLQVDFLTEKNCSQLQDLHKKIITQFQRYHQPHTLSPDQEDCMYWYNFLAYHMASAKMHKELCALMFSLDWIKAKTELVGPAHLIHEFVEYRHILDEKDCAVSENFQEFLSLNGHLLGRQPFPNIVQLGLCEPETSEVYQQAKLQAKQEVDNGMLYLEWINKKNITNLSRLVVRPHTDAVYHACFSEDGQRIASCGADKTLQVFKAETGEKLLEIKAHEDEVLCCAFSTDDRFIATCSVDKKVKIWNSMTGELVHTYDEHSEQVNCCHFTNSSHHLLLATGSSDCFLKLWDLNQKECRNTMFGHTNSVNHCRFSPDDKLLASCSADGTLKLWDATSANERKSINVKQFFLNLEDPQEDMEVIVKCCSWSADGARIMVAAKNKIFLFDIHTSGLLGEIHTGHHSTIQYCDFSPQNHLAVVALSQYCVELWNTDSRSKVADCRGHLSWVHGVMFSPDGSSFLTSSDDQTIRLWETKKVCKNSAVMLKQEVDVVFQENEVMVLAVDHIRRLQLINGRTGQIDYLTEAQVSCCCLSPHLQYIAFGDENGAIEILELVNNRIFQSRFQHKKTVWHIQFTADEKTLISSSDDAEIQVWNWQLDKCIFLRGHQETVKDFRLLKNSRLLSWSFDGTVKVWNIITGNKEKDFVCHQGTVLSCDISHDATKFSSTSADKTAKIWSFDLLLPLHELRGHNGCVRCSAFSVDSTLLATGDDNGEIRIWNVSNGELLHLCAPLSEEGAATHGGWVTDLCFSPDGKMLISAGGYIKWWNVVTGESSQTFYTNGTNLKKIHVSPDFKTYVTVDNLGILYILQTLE
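Material: biochemical Apaf-1 apoptosome reconstitution; Medium: 20 mM HEPES buffer, pH 7.5, containing CHAPS and BSA; Reagent: dATP, cytochrome c, and (Z-DEVD)2-Rh110 caspase-3 substrate; Times: 30 min preincubation, 50 min reaction, room temperature; Signal: Rh110 fluorescence, excitation 480 nm, emission 540 nm; Measure: Caspase-3 activity via Apaf-1.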
Rh110 interf act: interferes with Rh110 fluorescence, flagging false Apaf-1 activators; 980 tested, under 10 active; shares compounds with Apaf-1 act; fluorescence interference (activity change), % at 20 µM, hits read low; Rh110 fluorescence interference, quenched caspase reaction, Ex480/Em540;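 active means mean activity change at or below -40% when tested at 20 µM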
Apaf-1 act conf2: confirmation of human Apaf-1 activators. 5% of 980 active. activity change, negative = activation, % at 20 µM. AID 504617. shares compounds with Apaf-1 act. reconstituted apoptosome caspase-3 activity, DEVD-Rh110 fluorescence; active compounds read low;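 active means mean activity change at or below -40%, meaning activation of 40% or more, at 20 µM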
Fluor interf act: shows fluorescence interference in the Apaf-1 activator assay format; shares compounds with Apaf-1 act; fluorescence interference counterscreen; EC50, µM; 55 tested, under 10 active; AID 588592; call rule not given here
* marks the source's active call; other numbers are inactive results; nt = no result given.

SMILES	Apaf-1 act	Rh110 interf act	Apaf-1 act conf2	others
Cc1cc(C)nc(NS(=O)(=O)c2ccc(N)cc2)n1	-2.8	nt	nt
Cc1ccc(C)c(NC(=O)CN(C)C(=O)c2cccc(S(=O)(=O)N3CCN(Cc4ccccc4)CC3)c2)c1	41.0	nt	nt
Cc1ccc2c(c1)C(=O)CC(O)(C(F)F)O2 (centres undefined)	-71.2*	-1.0	10.5
c1csc(Cc2nn3c(-c4ccncc4)nnc3s2)c1	77.5	nt	nt
Cc1ccc(NC2=C(N3CCCCC3)C(=O)c3ccccc3C2=O)cc1	81.2	nt	nt
CCC(=O)N(CC)C1=C(O)c2ccccc2C(=O)C1=O	54.7	nt	nt
CCCN(CC(=O)Nc1ccccc1OC)C(=O)CSc1ccc(Br)cc1C	57.3	nt	nt
C#CCOCCOCCOCCNc1nc(N2CCN(C(=O)CCCCCCCCCCNC(=O)[C@@H](CCSC)n3cc(CCO)nn3)CC2)nc(N2CCN(C(=O)CCCCCCCCCCNC(=O)[C@H]([C@@H](C)CC)n3cc(CCCCN=C(N)N)nn3)CC2)n1	64.2	nt	nt
O=C(c1ccco1)[C@@H]1[C@@H]2C(=O)N(c3ccc(F)cc3)C(=O)[C@@H]2C2c3ccccc3C=CN21 (some centres undefined)	82.5	nt	nt
O=C1C(Cl)=C(NC(=O)c2ccccc2)C(=O)C(Cl)=C1NC(=O)c1ccccc1	56.4	nt	nt
CC1(OC(=O)C2CCCC2)C(=O)C=C2C=C(c3ccsc3)N(CCCCO)C=C2C1=O (centres undefined)	54.2	nt	nt
COc1ccc(C(CNC(=O)C2CC(=O)N(Cc3ccccc3)C2)N2CCCC2)cc1 (centres undefined)	61.5	nt	nt
Clc1ccc(OCCSc2nnnn2C2CCCCC2)cc1	65.2	nt	nt
O=C(N/N=C/c1ccc(-c2ccccc2[N+](=O)[O-])o1)c1cccnc1	78.8	nt	nt
CCN(CC(=O)Nc1ccccc1OC)C(=O)c1ccccc1Sc1ccccc1C#N	58.3	nt	nt
CCC1Oc2ccccc2N(CC(=O)NC2CCCCC2C)C1=O (centres undefined)	-224.4*	6.6	14.7
C[C@H]1CN([C@@H](C)CO)C(=O)Cc2cc(NC(=O)CCC(F)(F)F)ccc2O[C@H]1CN(C)Cc1ccc(-c2ccccc2)cc1	40.8	nt	nt
COc1cc2c(cc1OC)CN(Cc1cc(=O)n3c(-c4ccccc4)csc3n1)CC2	41.9	nt	nt
Cc1ccc(F)c(NC(=S)Nc2cccc3ccccc23)c1	78.2	nt	nt
Cc1ccc(NC(=O)C2CCCN2C(=O)NC2CCCCC2)cc1C (centres undefined)	-120.5*	13.0	9.5
COC(=O)c1ccc(NC(=O)c2ccc(NC(=O)c3ccco3)cc2)cc1	43.8	nt	nt
O=C(N/N=C/c1[nH]c2ccccc2c1Cl)c1cccc(Br)c1	-71.9*	11.6	11.4
O=C(O)c1ccc2c(c1)-c1nc3ccccc3n1C2=O	-113.1*	-1.5	-1.1
Cc1ccc2c(c1)c1cccc3c1n2CCN3CCC(N)=O	51.3	nt	nt
O/N=C/c1ccc2ccccc2n1	-50.0*	-1.9	1.3
SMILES	Apaf-1 act	Rh110 interf act	Apaf-1 act conf2	others
COc1cccc(C(=O)NN2C(=S)N(c3ccccc3)C(=O)C2CC(N)=O)c1 (centres undefined)	-83.1*	-7.7	11.1
CCOc1ccc(OCC(=O)OCn2c(SC)nnc(C)c2=O)cc1	-75.9*	-1.8	3.0
Cc1ccccc1NC(=O)C1CC(Cl)=CCC1C(=O)O (centres undefined)	-110.5*	2.1	11.3
COc1ccccc1OCC(=O)NCC1CCCN(C(=O)c2ccccc2SC)C1 (centres undefined)	50.9	nt	nt
CSc1ccc2c(c1)C(N1CCN(C)CC1)Cc1ccccc1S2 (centres undefined)	47.8	nt	nt
Cc1[nH]n(-c2ccccc2)c(=O)c1/C=N\NC(=O)C1COc2ccccc2O1 (centres undefined)	53.9	nt	nt
COc1ccc(/C=C2/C(=O)N(c3c(F)c(F)c(F)c(F)c3F)N=C2C)cc1	53.8	nt	nt
COc1ccc(O[C@H]2C=C[C@@H](c3ccccc3)O[C@@H]2CO/N=C(\C)CCN2CCc3nc(-c4ccccc4)c(-c4ccccc4)cc3C2)cc1	47.5	nt	nt
O=C(/C=C\c1ccc2c(c1)OCO2)NC1(C(=O)Nc2ccc3c(c2)OCO3)CCCCC1	-87.2*	2.7	14.4
CC(C)N(Cc1cc2ccccc2[nH]c1=O)C(=O)C1CCCCC1	57.3	nt	nt
COc1ccccc1C(CNC(=O)CNC(=O)c1ccccc1Cl)N1CCCC1 (centres undefined)	61.3	nt	nt
Cc1ccc(NC2=CC(=O)C(=O)c3ccccc32)c(C)c1	86.6	nt	nt
Cc1cccc(CN2C(=O)/C(=C\c3ccc(C(=O)NCCCN4CCN(C)CC4)cc3)Oc3ccccc32)c1	52.5	nt	nt
CC(=O)Nc1ccc(NC2=C/C(=N/S(=O)(=O)c3cccs3)c3ccccc3C2=O)cc1	90.0	nt	nt
COCCN(Cc1ccccc1)C(=O)C1CCN(S(=O)(=O)c2ccc3c(c2)OCCO3)CC1	49.0	nt	nt
O=c1oc2cc(O)ccc2c2oc3cc(O)ccc3c12	-40.8*	14.9	18.1
CCOc1cccc(CNc2ccc(O)cc2)c1OCc1ccccc1Cl	96.7	nt	nt
CC(C)[C@H](NC(=O)N1CCC(Cc2ccccc2)CC1)C(=O)O	41.6	nt	nt
COC(=O)C1=C(C)N(Cc2ccccc2)C(=NCCc2c[nH]c3ccccc23)N[C@H]1c1ccccc1	69.2	nt	nt
CCCCn1c(NC(C)=O)c(C#N)c2nc3ccccc3nc21	84.5	nt	nt
CCCNS(=O)(=O)c1ccc(CCC(=O)N2CCCCC2)cc1	-511.5*	-2.3	7.5
CCOC(=O)C1CCN(C(=O)c2c(C)oc3c2C(=O)c2ccccc2C3=O)CC1	48.4	nt	nt
CCN1CCN(c2ccc(NC(=O)c3cc4ccccc4cc3OC)cc2C)CC1	51.1	nt	nt
O=[N+]([O-])c1c(NCCCO)cc(Sc2nc3ccccc3s2)c2nonc12	97.8	nt	nt
COC(=O)C1=C(N)OC2=C(C(=O)CC(C)(C)C2)C1c1cccnc1 (centres undefined)	-307.9*	6.2	12.1
SMILES	Apaf-1 act	Rh110 interf act	Apaf-1 act conf2	others
CSc1ccc(CCNC(=O)c2cc(-c3ccccc3)c(N3CCOCC3)s2)cc1	-370.0*	6.8	16.6
Cn1c(SCC(=O)Nc2ccc3nc(SCC(=O)N4CCCC4)sc3c2)nnc1-c1ccccc1	65.8	nt	nt
COc1cccc(N2CCN(CC(=O)Nc3ccccc3C(=O)NCCc3ccccc3)CC2)c1	49.5	nt	nt
O=C(O)c1ccc2c3c(ncnc13)-c1ccccc1C2=O	44.0	nt	nt
CCCCCCCNC(=O)C1(CC2CC(c3cccc(Br)c3)=NO2)CCNCC1 (centres undefined)	46.2	nt	nt
CCN(CC)CCN(C(=O)c1ccc2c(c1)CCCC2)c1nc2cc(OC)c(OC)cc2s1	47.5	nt	nt
CCn1c2ccccc2c2nnc(SCC(=O)c3c(N)n(C)c(=O)n(C)c3=O)nc21	54.0	nt	nt
NC1=NC[C@H](Cc2ccc(O)cc2)N1CCC12CC3CC(CC(C3)C1)C2	49.4	nt	nt
CCN(CC)C(=O)CSC(=Nc1ccccc1F)NC#N	-52.2*	17.8	11.5
CC(=O)N(/N=C1\Sc2ccccc2C1=O)c1cccc(C)c1	85.8	nt	nt
